Screening results deposited in PubChem BioAssay by Broad Institute.
Pf Dd2 inh – P. falciparum Dd2 growth inhibition; SYBR Green, 72 h; hits give low values; activity change, % at 10 µM; 2.3% of 94,000 active; AID 1159554; in the data active = activity change below about -80%; inconclusive = no clear call, values can overlap the other calls
IDH1 R132H inh – IDH1 R132H (human) inhibition; inhibition, % at 10 µM; 0.18% of 70,000 active; IDH1 R132H reductase, diaphorase/resazurin fluorescence, 60 min; O75874; in the data active = inhibition above about 34%; inconclusive = no clear call, values can overlap the other calls; inactive = below about 11%;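 note: 0% = DMSO and 100% = no enzyme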
Target sequence (O75874 whole entry R132H): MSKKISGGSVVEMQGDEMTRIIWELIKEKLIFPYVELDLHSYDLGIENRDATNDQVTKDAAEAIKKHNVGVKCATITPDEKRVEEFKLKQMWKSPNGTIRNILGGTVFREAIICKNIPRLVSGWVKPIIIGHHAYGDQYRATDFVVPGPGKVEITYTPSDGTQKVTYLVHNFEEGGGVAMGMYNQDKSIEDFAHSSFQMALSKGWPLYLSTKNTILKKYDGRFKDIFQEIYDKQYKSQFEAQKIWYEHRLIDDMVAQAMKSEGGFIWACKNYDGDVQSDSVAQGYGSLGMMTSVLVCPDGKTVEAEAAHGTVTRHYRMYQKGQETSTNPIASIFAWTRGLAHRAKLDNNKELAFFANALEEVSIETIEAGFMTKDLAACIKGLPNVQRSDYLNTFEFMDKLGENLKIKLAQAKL
T cruzi growth-1 – inhibitors of T. cruzi proliferation; T. cruzi beta-gal in NIH3T3, GalScreen luminescence, 90 h; inhibition, % at 8.34 µM; 5.9% of 77,000 active;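 active = mean inhibition above about 93%, with at least 55% of replicates each passing it, limit read from the data, passing the limit was not always enough; inconclusive = only one of those two conditions holds; inactive = neither condition holds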
GASC1 inh – KDM4C (human) demethylase inhibition; Q9H3R0; GST-KDM4C 2-372, H3K9me3 peptide, LANCE TR-FRET; inhibition, % at 12.5 µM; 0.15% of 96,000 active; AID 720574;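 active = mean replicate inhibition above about 25%, with at least 55% of replicates also reaching it, limit read from the data, passing the limit was not always enough; inconclusive = only one of those two conditions met; inactive = neither condition met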
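Test system – GST-tagged GASC-1 (JMJD2C) catalytic fragment, aa 2-372 · Medium – HEPES buffer, pH 7.5, plus ascorbate · Reagent – H3K9me3 peptide with Fe(II)/2OG · Compound – one test concentration per compound · Timing – 30 min reaction, 60 min detection, RT · Technique – TR-FRET with Eu antibody and ULight streptavidin, EDTA stop · Read-out basis – inhibition from TR-FRET ratio decrease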
T cruzi growth-2 – Trypanosoma cruzi proliferation inhibition. shares compounds with T cruzi growth-1. T. cruzi beta-gal in NIH3T3, GalScreen luminescence, 90 h. inhibition, % at 8.35 µM. 72% of 5,600 active;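 active = mean replicate inhibition above about 95% and at least 55% of replicates individually reaching it, limit read from the data; inconclusive = only one of the two criteria is met; inactive = neither criterion is met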
T cruzi growth-3 – inhibitors of T. cruzi proliferation. shares compounds with T cruzi growth-1. T. cruzi beta-gal in NIH3T3, GalScreen luminescence, 90 h. inhibition, % at 2.09 µM. 21% of 5,600 active;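 active = mean inhibition above about 95%, with at least 55% of replicates also reaching it, limit read from the data; inconclusive = meets just one of the two conditions; inactive = meets neither condition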;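 note: plate controls were neutral control median for no effect and positive control median for full effect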
3T3 cytotox – NIH/3T3 (mouse) viability loss; shares compounds with T cruzi growth-1; NIH/3T3 viability, CellTiter-Glo ATP luminescence, 90 h; cytotoxicity (signal decrease), % at 8.35 µM; 14% of 5,600 active; AID 651742;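 active = mean signal decrease across replicates above about 35% based on untreated-well scatter, with enough replicates individually passing, limit read from the data; inconclusive = no rule stated though some were filed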;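 note: 0% = median of neutral control wells and 100% = median of positive control wells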
NIH3T3 tox 2 – kills mouse NIH/3T3 fibroblasts. inhibition, % at 24.9 µM. 56% of 5,600 active. NIH/3T3 viability, CellTiter-Glo ATP luminescence, 90 h. shares compounds with T cruzi growth-1. AID 651744;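 active = mean loss of cell viability signal at or above a set limit, and enough replicates individually reaching it; inconclusive = meets only the mean limit or only the replicate share; inactive = meets neither condition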;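 note: 0% = median of neutral control wells and 100% = median of positive control wells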
An asterisk follows results filed as active; ? = inconclusive; . = no result given. Compounds with a hit are over-represented: about 5.8% of the library has one in this group of screens.

SMILES	Pf Dd2 inh	IDH1 R132H inh	T cruzi growth-1	GASC1 inh	T cruzi growth-2	T cruzi growth-3	3T3 cytotox	NIH3T3 tox 2
CNC[C@@H]1Oc2ncc(C#Cc3cccc(OC)c3)cc2C(=O)N([C@H](C)CO)C[C@@H]1C	-21	-1	35	-2	.	.	.	.
COc1ccc(S(=O)(=O)Nc2ccc3c(c2)C(=O)N([C@@H](C)CO)C[C@@H](C)[C@H](CN(C)C(=O)Nc2cccc4ccccc24)OCCCC[C@@H](C)O3)cc1	-33	0	91	-3	.	.	.	.
O=C(Nc1ccc(F)cc1)N1C[C@H]2[C@@H](c3ccccc31)[C@H](CO)N2C(=O)c1ccccc1	-7	.	102*	1	98*	64	-2	-4
CC(C)C#Cc1ccc2c(c1)O[C@H](CN(C)C(=O)C1CCCCC1)[C@@H](C)CN([C@H](C)CO)S2(=O)=O	-57	.	68	-3	.	.	.	.
O=C(Nc1ccccc1F)N1CCCCN2[C@H](CO)[C@H](c3ccc(C#Cc4cccnc4)cc3)[C@H]2C1	-49	.	101*	-1	109*	64	27	70*
O=C(C[C@H]1CC[C@H]2[C@@H](COC[C@@H](O)CN2S(=O)(=O)c2ccccc2)O1)Nc1ccc(-c2ccccc2)cc1	-14	.	88	2	.	.	.	.
C[C@@H]1CCCCO[C@@H](CN(C)C(=O)NC2CCCCC2)[C@@H](C)CN([C@@H](C)CO)C(=O)c2cc(NS(=O)(=O)c3ccc(Cl)cc3)ccc2O1	-26	-1	99*	0	103*	11	3	-17
Cc1sc2ncnc(SCC(=O)Nc3cccc(C(F)(F)F)c3)c2c1C	.	0	.	.	.	.	.	.
Cc1noc(C)c1NC(=O)Nc1ccc2c(c1)C(=O)N(C)[C@@H]1CC[C@@H](CC(=O)N[C@H]3CCN(Cc4ccccc4)C3)O[C@@H]1CO2	-32	.	107*	1	-13	-29	-15	0
O=C(C[C@@H]1CC[C@H]2[C@@H](COC[C@H](O)CN2Cc2ccc3c(c2)OCO3)O1)Nc1ccccc1	-14	.	41	1	.	.	.	.
CN1CCN(CC(=O)N2N=C(c3c(-c4ccccc4)c4cc(Cl)ccc4[nH]c3=O)CC2c2ccccc2)CC1 (stereo unspecified)	.	2	.	.	.	.	.	.
Cc1noc(C)c1S(=O)(=O)N(C)C[C@@H]1OCCCC[C@H](C)Oc2ccc(NC(=O)Nc3ccc(C(F)(F)F)cc3)cc2C(=O)N([C@H](C)CO)C[C@@H]1C	-35	.	104*	-1	105*	113*	18	8
COc1ccccc1S(=O)(=O)N1CC[C@@H]2[C@@H](CO)Nc3ccc(-c4ccccc4F)cc3[C@@H]21	2	.	?	-2	104*	86	24	41*
COc1ccccc1-c1ccc2c(c1)[C@@H]1[C@@H](CCN1C(=O)C1CCOCC1)[C@H](CO)N2	-23	.	97*	0	102*	72	-23	-30
CNC[C@H]1OCc2cn(nn2)CCCC(=O)N([C@H](C)CO)C[C@H]1C	5	-1	?	4	59	-5	-8	0
C[C@@H]1CN([C@@H](C)CO)S(=O)(=O)c2ccc(-c3ccncc3)cc2O[C@@H]1CN(C)C(=O)c1cccc(F)c1	-16	7	90	0	.	.	.	.
COc1cccc(-c2ccc([C@@H]3[C@H](CO)N4CCCCN(CC5CCOCC5)C[C@@H]34)cc2)c1	-50	.	50	.	.	.	.	.
C[C@@H](NC(=O)[C@@H]1N[C@@H]2c3ccc(C4=CCCCC4)c(=O)n3C[C@@H]2[C@H]1CO)c1ccccc1	4	.	101*	0	109*	-4	2	7
Cc1cccc(-c2ccc([C@@H]3[C@H]4CN(Cc5cncnc5)CCCCN4[C@H]3CO)cc2)c1	16	.	103*	0	78	-14	12	102*
CCOC(=O)c1ccc(NC(=O)CSc2nc3sc4c(c3c(=O)[nH]2)CCCC4)cc1	.	-1	.	.	.	.	.	.
CC(C)CC#Cc1ccc([C@@H]2[C@@H](CO)N3CCCCN(C(=O)NC4CCCC4)C[C@@H]23)cc1	-11	.	102*	-1	101*	64	20	107*
C[C@@H]1CN([C@@H](C)CO)C(=O)c2cc(NC(=O)Cc3ccccc3)ccc2O[C@@H]1CN(C)Cc1ccc(-c2ccccc2)cc1	15	.	?	0	111*	59	12	95*
O=C(NCCCN1CCOCC1)[C@H]1N[C@H]2c3ccc(C4=CCCCC4)c(=O)n3C[C@H]2[C@@H]1CO	7	.	?	-2	-19	-15	-9	0
CC1(C)CC(=O)C2=C(C1)NC1=C(C(=O)c3ccccc31)C2c1ccc(OC(=O)CN2C(=O)C3CCCCC3C2=O)cc1 (stereo unspecified)	.	1	.	.	.	.	.	.
